# Data reported in ChEMBL document CHEMBL1122969, “Spiro[4.5] and spiro[4.6] carboxylic acids: cyclic analogues of valproic acid. Synthesis and anticonvulsant evaluation” (J Med Chem, 1985).
# How the values were obtained:
# Mus musculus [1] = assay: Anticonvulsant activity against Maximal electroshock seizure at dose 300 mg/kg at 0.5 hr; assay type: functional
# Outline: (§1)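 Phase I mouse screen. Compound was suspended in 30% polyethylene glycol 400 and given by intraperitoneal injection at 30, 100, 300 or 600 mg/kg. Testing was at 30 min and 4 h (maximal electroshock or subcutaneous pentylenetetrazol), with rotorod toxicity scored alongside. Scored as animals protected/tested; toxicity was flagged at the 0.5 h or 4 h check.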
# Mus musculus [2] = assay: Anticonvulsant activity against Maximal electroshock seizure at dose 300 mg/kg at 4 hr; assay type: functional; outline: as §1
# Mus musculus [3] = assay: Anticonvulsant activity against Maximal electroshock seizure at dose 600 mg/kg at 4 hr; assay type: functional; outline: as §1
# Mus musculus [4] = assay: Anticonvulsant activity against Subcutaneous pentylenetetrazole test at dose 300 mg/kg at 0.5 hr; assay type: functional; outline: as §1
# Mus musculus [5] = assay: Anticonvulsant activity against Subcutaneous pentylenetetrazole test at dose 300 mg/kg at 4 hr; assay type: functional; outline: as §1
# Mus musculus [6] = assay: Anticonvulsant activity against Subcutaneous pentylenetetrazole test at dose 600 mg/kg at 0.5 hr; assay type: functional; outline: as §1
# Mus musculus [7] = assay: Anticonvulsant activity against Subcutaneous pentylenetetrazole test at dose 600 mg/kg at 4 hr; assay type: functional; outline: as §1
# Mus musculus [8] = assay: Anticonvulsant activity against neurologic toxicity test at dose 300 mg/kg at 0.5 hr; assay type: organism-based; parameters: dose 300 mg/kg; conditions: in vivo
# Outline: (§2)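 Mice got the compound as a suspension in 30% polyethylene glycol 400 by ip injection (30, 100, 300, 600 mg/kg) 30 min or 4 h before the rotorod neurological toxicity test. The value is the number of animals showing toxicity over the number tested.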
# Mus musculus [9] = assay: Anticonvulsant activity against neurologic toxicity test at dose 300 mg/kg at 4 hr; assay type: organism-based; parameters: dose 300 mg/kg; conditions: in vivo; outline: as §2
# Mus musculus [10] = assay: Anticonvulsant activity against neurologic toxicity test at dose 600 mg/kg at 0.5 hr; assay type: organism-based; parameters: dose 600 mg/kg; conditions: in vivo; outline: as §2
# Mus musculus [11] = assay: Anticonvulsant activity against neurologic toxicity test at dose 600 mg/kg at 4 hr; assay type: organism-based; parameters: dose 600 mg/kg; conditions: in vivo; outline: as §2
# Mus musculus [12] = assay: Anticonvulsant activity against Maximal electroshock seizure at dose 600 mg/kg at 0.5 hr; assay type: functional; outline: as §1
# Mus musculus [13] = assay: Phase V qualification against antipicrotoxin activity administered subcutaneously at 3.2 mg/kg; assay type: functional; conditions: sc, route subcutaneous
# Mus musculus [14] = assay: Anticonvulsant activity against Bicucullin (3.75 mg/kg) induced clonic seizure at dose 360 mg/kg subcutaneously at pretreatment time of 15 min.; assay type: functional; conditions: route subcutaneous
# Outline: (§3)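 CF1 mice (Sprague–Dawley) were given the compound sc in 30% polyethylene glycol 400, with vehicle-injected controls. After the stated pretreatment interval, at the time of peak effect, bicuculline 3.75 mg/kg was injected sc; this dose gives clonic and tonic seizures and death in all controls. Clonic seizure = at least one 5-s clonic spasm episode. Tonic seizure = hindlimb flexion then extension. Scored as mice protected/tested plus mean ± SD onset, minutes.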
# Mus musculus [15] = assay: Anticonvulsant activity against Bicucullin (3.75 mg/kg) induced clonic seizure at dose 400 mg/kg subcutaneously at pretreatment time of 15 min.; assay type: functional; conditions: route subcutaneous; outline: as §3
# Mus musculus [16] = assay: Anticonvulsant activity against Bicucullin (3.75 mg/kg) induced death at dose 400 mg/kg subcutaneously at pretreatment time of 15 min.; assay type: ADME, organism-based; parameters: dose 400 mg/kg, route subcutaneous; conditions: in vivo, sc
# Mus musculus [17] = assay: Anticonvulsant activity against Bicucullin (3.75 mg/kg) induced tonic seizure at dose 360 mg/kg subcutaneously at pretreatment time of 15 min.; assay type: functional; conditions: route subcutaneous; outline: as §3
# Mus musculus [18] = assay: Anticonvulsant activity against Bicucullin (3.75 mg/kg) induced tonic seizure at dose 400 mg/kg subcutaneously at pretreatment time of 15 min.; assay type: functional; conditions: route subcutaneous; outline: as §3
# Mus musculus [19] = assay: Anticonvulsant activity against picrotoxin (4.0 mg/kg) induced clonic seizures at 400 mg/kg subcutaneous dose 15 min pretreatment; assay type: functional
# Mus musculus [20] = species on record: Mus musculus; assay: animal or person; conditions: sc
# Mus musculus [21] = assay: Anticonvulsant activity against Maximal electroshock seizure at dose 300 mg/kg at 0.5 hr; toxic; assay type: ADME, organism-based; parameters: dose 300 mg/kg; conditions: in vivo; outline: as §1
# Mus musculus [22] = assay: Anticonvulsant activity against Maximal electroshock seizure at dose 300 mg/kg at 4 hr; toxic; assay type: ADME, organism-based; parameters: dose 300 mg/kg; conditions: in vivo; outline: as §1
# Mus musculus [23] = assay: Phase II qualification against administered subcutaneously was reported.; assay type: functional; conditions: sc
# Outline: (§4)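 Mice were used. scMet ED50 and rotorod TD50 came from groups of 6–12 mice dosed over a range until at least three points fell within 10–90% protection or minimal neurotoxicity. Both were read at the time of peak effect, 0.5 h. ED50, TD50 and 95% confidence intervals were obtained from a plot by the Litchfield–Wilcoxon method. PI = TD50/ED50.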
# Mus musculus [24] = assay: Anticonvulsant activity against Bicucullin (3.75 mg/kg) induced clonic seizure at dose 150 mg/kg subcutaneously at pretreatment time of 15 min.; assay type: functional; conditions: route subcutaneous; outline: as §3
# Mus musculus [25] = assay: Anticonvulsant activity against Bicucullin (3.75 mg/kg) induced clonic seizure at dose 150 mg/kg subcutaneously at pretreatment time of 30 min.; assay type: functional; conditions: route subcutaneous; outline: as §3
# Mus musculus [26] = assay: Anticonvulsant activity against Bicucullin (3.75 mg/kg) induced death at dose 150 mg/kg subcutaneously at pretreatment time of 15 min.; assay type: ADME, organism-based; parameters: dose 150 mg/kg, route subcutaneous; conditions: in vivo, sc
# Mus musculus [27] = assay: Anticonvulsant activity against Bicucullin (3.75 mg/kg) induced death at dose 150 mg/kg subcutaneously at pretreatment time of 30 min.; assay type: ADME, organism-based; parameters: dose 150 mg/kg, route subcutaneous; conditions: in vivo, sc
# Mus musculus [28] = assay: Anticonvulsant activity against Bicucullin (3.75 mg/kg) induced tonic seizure at dose 150 mg/kg subcutaneously at pretreatment time of 15 min.; assay type: functional; conditions: route subcutaneous; outline: as §3
# [29] = Phase II qualification against neurotoxicity administered subcutaneously was reported.; assay type: toxicity, organism-based; conditions: mouse, in vivo, sc; outline: as §4
# [30] = Phase V qualification against neurotoxicity administered subcutaneously at a dose (3.2 mg/kg) was reported.; assay type: toxicity, organism-based; conditions: mouse, in vivo, sc
# Mus musculus [31] = assay: Anticonvulsant activity against picrotoxin (4.0 mg/kg) induced clonic seizures at 180 mg/kg subcutaneous dose 15 min pretreatment; assay type: functional
# [32] = Protective index is the ratio of TD50 to that of ED50; assay type: ADME; conditions: read-out: Protective index; outline: as §4
# Mus musculus [33] = assay: Anticonvulsant activity against Bicucullin (3.75 mg/kg) induced tonic seizure at dose 150 mg/kg subcutaneously at pretreatment time of 30 min.; assay type: functional; conditions: route subcutaneous; outline: as §3
# Mus musculus [34] = assay: Anticonvulsant activity against Bicucullin (3.75 mg/kg) induced clonic seizure at dose 200 mg/kg subcutaneously at pretreatment time of 30 min.; assay type: functional; conditions: route subcutaneous; outline: as §3
# Mus musculus [35] = assay: Anticonvulsant activity against Bicucullin (3.75 mg/kg) induced death at dose 200 mg/kg subcutaneously at pretreatment time of 30 min.; assay type: ADME, organism-based; parameters: dose 200 mg/kg, route subcutaneous; conditions: in vivo, sc
# Mus musculus [36] = assay: Anticonvulsant activity against Bicucullin (3.75 mg/kg) induced tonic seizure at dose 200 mg/kg subcutaneously at pretreatment time of 15 min.; assay type: functional; conditions: route subcutaneous, in the assay text read “pretreatment time of 30 min” for “pretreatment time of 15 min”; outline: as §3
# Mus musculus [37] = assay: Anticonvulsant activity against Bicucullin (3.75 mg/kg) induced clonic seizure at dose 300 mg/kg subcutaneously at pretreatment time of 30 min.; assay type: functional; conditions: route subcutaneous; outline: as §3
# Mus musculus [38] = assay: Anticonvulsant activity against Bicucullin (3.75 mg/kg) induced death at dose 300 mg/kg subcutaneously at pretreatment time of 30 min.; assay type: ADME, organism-based; parameters: dose 300 mg/kg, route subcutaneous; conditions: in vivo, sc
# Mus musculus [39] = assay: Anticonvulsant activity against Bicucullin (3.75 mg/kg) induced tonic seizure at dose 300 mg/kg subcutaneously at pretreatment time of 30 min.; assay type: functional; conditions: route subcutaneous; outline: as §3
SMILES,No. protected/tested (Mus musculus [1]),No. protected/tested (Mus musculus [2]),No. protected/tested (Mus musculus [3]),No. protected/tested (Mus musculus [4]),No. protected/tested (Mus musculus [5]),No. protected/tested (Mus musculus [6]),No. protected/tested (Mus musculus [7]),No. toxicity/tested (Mus musculus [8]),No. toxicity/tested (Mus musculus [9]),No. toxicity/tested (Mus musculus [10]),No. toxicity/tested (Mus musculus [11]),No. protected/tested (Mus musculus [12]),No. protected/tested (Mus musculus [21]),further results
O=C([O-])C1CCC2(CCCCCC2)C1.[Na+] (stereo unspecified),0,0,0,0,0,1,0,0,0,4,2,0,,
CCCC(CCC)C(=O)O [VALPROIC ACID],,,,,,,,,,,,,,ED50 (Mus musculus [13]): 387 mg/kg; Average onset (Mus musculus [14]): 9 min; Average onset (Mus musculus [15]): 15 min; Average onset (Mus musculus [16]): 18 min; Average onset (Mus musculus [17]): 11 min; Average onset (Mus musculus [18]): 17 min; Average onset (Mus musculus [19]): 16 min; ED50 (Mus musculus [20]): 149 mg/kg
O=C(O)CC1CCC2(CCCCCC2)C1 (stereo unspecified),,,0,1,0,1,1,3,0,4,0,1,1,No. protected/tested (Mus musculus [22]): 0
O=C(O)C1CCC2(CCCCCC2)C1 (stereo unspecified),,0,0,1,0,1,1,1,0,4,1,0,1,ED50 (Mus musculus [23]): 83 mg/kg; ED50 (Mus musculus [13]): 167 mg/kg; Average onset (Mus musculus [24]): 7 min; Average onset (Mus musculus [25]): 8 min; Average onset (Mus musculus [26]): 10 min; Average onset (Mus musculus [27]): 14 min; Average onset (Mus musculus [28]): 10 min; TD50 [29]: 193 mg/kg; TD50 [30]: 193 mg/kg; Average onset (Mus musculus [31]): 21 min; selectivity ratio [32]: 2.3; Average onset (Mus musculus [33]): 13 min
O=C(O)C1CCC2(CCCCC2)C1 (stereo unspecified),,0,0,1,0,1,0,3,0,4,0,0,1,Average onset (Mus musculus [34]): 8 min; Average onset (Mus musculus [35]): 12 min; Average onset (Mus musculus [36]): 11 min
O=C(O)C1(C(=O)O)CCC2(CCCCC2)C1,0,0,0,0,0,1,0,0,0,0,2,0,,
O=C(O)C1(C(=O)O)CCC2(CCCCCC2)C1,0,,0,1,0,1,0,0,0,3,2,0,,ED50 (Mus musculus [23]): 194 mg/kg; No. protected/tested (Mus musculus [22]): 0; Average onset (Mus musculus [37]): 9 min; Average onset (Mus musculus [38]): 13 min; Average onset (Mus musculus [39]): 12 min; TD50 [29]: 275 mg/kg; selectivity ratio [32]: 1.4
